dFosB act – activators of mouse delta FosB homodimer. activation, % at 25 µM. AID 493131. 0.99% of 340,000 active. purified delta FosB, TAMRA-CDK5 oligo fluorescence polarization; percent of positive-control signal above neutral wells. P13346;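 active means mean activation above about 17%, with every replicate also reaching it, limit read from the data, passing the limit was not always enough; inconclusive means only one of the two conditions met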
Cneo AK release – causes C. neoformans cell lysis; 0.2% of 360,000 active; lysis activity, % at 15 µM; adenylate kinase release luminescence, 4 h; normalised: neutral wells 0, clomiphene wells 100;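 active means mean lysis activity across replicates of at least 80%, whatever share of replicates individually reach that level; inactive means mean lysis activity below 80%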
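Schedule: static 4 h at 37 °C with compound, 1 h detection; system: C. neoformans cells; benchmarks: Clomiphene as positive control; buffer or medium: fresh YPD medium; measure: luminescence rise reflecting yeast cell lysis; measured by: luminescent adenylate kinase detection reagent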
miR-122 sensor – blocks miR-122 activity in Huh7 sensor cells; Huh7 miR-122 Renilla luciferase sensor, 48 h; neutral wells = 0, positive control = 100; activation (reporter increase), % at 12.5 µM; 0.3% of 340,000 active;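 active means mean replicate activation score at least 90 and every replicate individually at or above 90; inconclusive means only one of the two criteria met; inactive means neither criterion met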;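 further: higher luciferase means less miR-122 activity so hits act as miR-122 inhibitors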
INS-1E GSIS act – GLuc luminescence reporter in INS-1E cells, primary screen for activators of glucose-dependent secretion of insulin; activation, % at 16.6 µM; INS-1E GLuc reporter insulin secretion, 2-3 h; 0.61% of 370,000 active;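 active means lowest replicate activation of at least 40%, so every replicate reaches that level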
Env fusion inh – inhibitors of HIV Env-mediated cell fusion; inhibition, % at 12.3 µM; 1.1% of 360,000 active; HeLa-JRFL Env/CEM21 cell fusion, luciferase; AID 651610;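 active means mean replicate inhibition score of at least 50 and every replicate individually at or above 50; inconclusive means only one of the two criteria met; inactive means mean below 50 and not all replicates reaching 50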
Rtt109 HAT inh – C. albicans Rtt109 histone acetyltransferase inhibition; purified Rtt109/Vps75, ThioGlo CoA-SH fluorescence, 4 h; inhibition, % at 34.9 µM; 0.16% of 330,000 active; AID 540336;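 active means inhibition of at least 50% in every replicate; inconclusive means best replicate reaches 50% inhibition but some replicates fall short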
Target sequence (Q5AAJ8 whole entry, looked up): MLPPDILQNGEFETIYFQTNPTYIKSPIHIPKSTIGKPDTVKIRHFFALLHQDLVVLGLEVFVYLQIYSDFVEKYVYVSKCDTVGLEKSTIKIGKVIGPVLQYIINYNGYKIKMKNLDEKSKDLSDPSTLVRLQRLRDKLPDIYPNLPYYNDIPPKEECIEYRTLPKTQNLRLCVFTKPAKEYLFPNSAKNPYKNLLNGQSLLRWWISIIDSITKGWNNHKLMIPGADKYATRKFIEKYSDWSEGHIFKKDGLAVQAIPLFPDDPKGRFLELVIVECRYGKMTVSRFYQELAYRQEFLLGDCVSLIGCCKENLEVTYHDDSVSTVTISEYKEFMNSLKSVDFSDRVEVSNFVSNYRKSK
Numbers stand for hits; . = inactive; ? = inconclusive; / = no result shown; [ ] = dose if it differs, or a comment. An excerpt weighted towards active compounds, which were near 2.4% of everything screened.

SMILES | dFosB act | Cneo AK release | miR-122 sensor | INS-1E GSIS act | Env fusion inh | Rtt109 HAT inh
C[C@@H]1CN([C@H](C)CO)C(=O)c2cccc(NC(=O)Nc3ccccc3)c2O[C@@H]1CN(C)Cc1ccccc1 | / | . | . | . | . | /
CNC(=O)C[C@@H]1CC[C@H]2[C@H](COc3ccc(NC(=O)Nc4cc(C)cc(C)c4)cc3C(=O)N2C)O1 | / | . | . | . | . | /
Cn1nc(C(C)(C)C)cc1C(=O)NCc1ccc(N2CCCC2=O)cc1 | . | . | . | . | 64.1 | .
C=C1C(=O)[C@]23C[C@H]1CCC2[C@]1(C)C(=O)CC[C@@](C)(C(=O)O)C1C[C@@H]3O (stereo not given in full) | / | . | . | 93 | . | /
COc1cc(CN(C)c2ccc(S(=O)(=O)N3CCCC3)cn2)ccc1OC(F)F | . | . | . | 44 | . | .
CCN1CCN(c2nc(Nc3ccc(NC(C)=O)cc3)nc(Nc3ccc(NC(C)=O)cc3)n2)CC1 | 72.9 | / | / | . | . | .
CC(C)NC(=O)Nc1ccc2c(c1)CC(=O)N([C@H](C)CO)C[C@H](C)[C@H](CN(C)S(=O)(=O)c1ccccc1)O2 | / | . | . | . | 65[16.7 µM] | /
O=C(CCC(=O)NNC(=O)COc1ccccc1)NCc1ccccc1 | . | . | . | . | / | .
CO[C@@H]1CN(C)C(=O)c2ccc(NC(C)=O)cc2OC[C@H](C)N(C(=O)c2ccccc2)C[C@@H]1C | / | / | / | . | / | /
CCCNC(=O)Nc1ccc2c(c1)C(=O)N(C)C[C@H](OC)[C@@H](C)CN(Cc1cccnc1)[C@H](C)CO2 | / | 81.3 | / | . | / | /
CNC[C@@H]1Oc2ccc(NC(=O)Cc3cn(C)c4ccccc34)cc2CC(=O)N([C@H](C)CO)C[C@@H]1C | / | . | . | . | . | /
COc1cc(CO)cc(Br)c1OCC(=O)Nc1cccc2ccccc12 | . | . | . | 48 | . | .
CCCCCC(O)(c1ccc(OC)cc1)C(CN1CCOCC1)c1ccccc1 (stereo not given) | . | . | / | . | . | .
C=C(C)C(=O)Nc1nnc(-c2cccs2)s1 | . | / | / | 118 | . | .
O=C1N(c2ccccc2)c2ccccc2[C@]12C[C@H](O)CO2 | / | / | / | 55.4 | . | /
CCCCCCCCN1C(=O)[C@H](CC(=O)NCc2cccs2)C[C@@]2(C(=O)OC)CCCCC=C12 | / | / | / | . | . | /
CCCN(CC(=O)Nc1ccccc1OC)C(=O)c1cccc(S(=O)(=O)NCc2ccccc2)c1 | . | / | / | . | 90 | /
O=C(C[C@@H]1CC[C@H]2[C@@H](COC[C@@H](O)CN2Cc2ccc(Oc3ccccc3)cc2)O1)Nc1nccs1 | / | . | . | . | . | /
Cc1cccc(NCc2ccccc2)c1 | . | . | . | 94.9 | . | .
O=[N+]([O-])c1cccnc1S(=O)(=O)c1ccccc1 | . | . | / | 130 | . | .
O=C(NC1CCCCCC1)C1CCCN(c2ncccn2)C1 (stereo not given) | . | . | . | 64.8 | . | .
CC1(C)CC(=O)C2=C(C1)N=C1c3ccccc3C(=O)C1C2c1ccc(Cl)cc1 (stereo not given) | . | . | . | / | / | .
CC(C)C[C@@H]1CN=C(N)N1C[C@@H]1CCCN1C[C@@H](C(C)C)N1C[C@@H](Cc2ccccc2)N(CCc2ccc(Cl)c(Cl)c2)C1=N | . | . | . | / | . | .
COc1cc(S(=O)(=O)NCc2ccncc2)ccc1Br | . | . | . | . | 65 | .
C/C=C/c1cnc2c(c1)C(=O)N([C@@H](C)CO)C[C@@H](C)[C@@H](CN(C)Cc1ccccc1)O2 | / | . | . | . | . | /
SMILES | dFosB act | Cneo AK release | miR-122 sensor | INS-1E GSIS act | Env fusion inh | Rtt109 HAT inh
Cc1cccc2cc3c(N)c(C#N)sc3nc12 | . | . | . | / | 90.6 | .
CO[C@@H]1CN(C)C(=O)c2cc(NC(=O)C3CC3)ccc2OC[C@H](C)N(C(=O)c2ccccc2F)C[C@@H]1C | / | . | / | . | . | /
C[C@H](O)C#Cc1ccc([C@@H]2[C@@H](CO)N3CCCCN(CC4CCOCC4)C[C@H]23)cc1 | / | . | . | . | / | /
COc1ccc(C)cc1S(=O)(=O)Nc1ccccc1C | . | . | . | / | / | .
CC1(C)C(=O)Nc2ccccc2N1C(=O)COC(=O)c1cccnc1 | . | . | . | . | 64.5 | .
CCc1ccccc1Nc1nn2c(=O)c3ccc(C(=O)NCc4ccccn4)cc3nc2s1 | . | . | / | . | . | .
CCOC(=O)N1CCC(n2c(SCC(=O)OCc3ccccc3)nc3ccsc3c2=O)CC1 | . | . | . | . | 97 | .
CCc1ccc(S(=O)(=O)/N=C2\C=C(Nc3ccc(C(=O)O)cc3)C(=O)c3ccccc32)cc1 | . | . | . | . | 73 | .
CCCCCCNS(=O)(=O)c1ccc(OC)c(OC)c1 | . | . | 203.2 | / | . | .
CCCC(=O)Nc1ccc2c(c1)OC[C@@H](C)N(Cc1cncnc1)C[C@@H](C)[C@@H](OC)CN(C)C2=O | / | 94.2 | / | . | / | /
Cc1noc(C)c1S(=O)(=O)Nc1ccc2c(c1)CC(=O)N([C@@H](C)CO)C[C@H](C)[C@H](CN(C)S(=O)(=O)c1cccs1)O2 | / | . | . | . | . | /
CCOC(=O)C1=C(C)N=C2c3ccccc3C(=O)C2C1c1ccc(Cl)cc1 (stereo not given) | . | / | / | / | 84.3 | .
Cc1cccc(C(=O)NN(C)c2nc(-c3ccccc3)nnc2C(F)(F)F)c1 | . | . | . | / | . | .
CC(=O)N1c2c(cc(Br)cc2S(=O)(=O)NCC2COc3ccccc3O2)CC1C (stereo not given) | . | . | 119.7 | . | . | .
CC(C)CNC(=S)Nc1ccc(Oc2ccccc2)cc1 | . | / | / | 85 | . | .
O=C(NCCNC(=O)c1cccc(O)c1)c1cccc(O)c1 | . | . | / | . | . | .
C[C@@H]1CN([C@H](C)CO)S(=O)(=O)c2ccc(C#C[C@@H](C)O)cc2O[C@@H]1CN(C)C(=O)C1CC1 | / | . | . | . | . | /
C/C(=N\NC(=O)c1cc2ccccc2cc1O)c1ccccn1 | . | . | . | . | 59.0 | .
COCC(=O)Nc1ccc2c(c1)C(=O)N(C)[C@H]1CC[C@H](CC(=O)Nc3cn(C)nc3C)O[C@H]1CO2 | / | . | . | . | . | /
Cc1ccc(S(=O)(=O)/N=C2\C=C(Nc3cccc(C(=O)O)c3)C(=O)c3ccccc32)cc1 | . | . | . | . | . | .
Cn1c(N)c(C(c2ccccc2)c2c(N)n(C)c(=O)n(C)c2=O)c(=O)n(C)c1=O | . | / | / | 41 | / | .
Cc1cccc(OCC(=O)NCC(=O)N/N=C/c2ccc(O)cc2O)c1 | 17 | / | . | . | . | .
Cn1c(=O)oc2cc(S(=O)(=O)NCc3ccc(C(=O)O)cc3)ccc21 | . | . | . | . | . | .
Cc1ccccc1/C=C/C(=O)NCC(=O)N1CCC(N(C)C2CCCCC2C)CC1 (stereo not given) | . | / | / | . | . | 60
NC1=C(Cl)C(=O)c2ccc(S(N)(=O)=O)cc2C1=O | . | . | . | . | 62.7 | .
CCC(=O)N1CC2(C1)CN(Cc1ccccc1Cl)[C@H](CO)c1[nH]c3cc(OC)ccc3c12 | / | / | / | . | / | /
